4 compounds from ChEMBL document CHEMBL3091343, “Nicotinamide phosphoribosyltransferase inhibitors, design, preparation, and structure-activity relationship” (J Med Chem, 2013) can be followed below.

Active and inactive are the calls of the source. No cut-off for these calls is given here.

The nature of data set [1]: AUC in NMRI mouse at 50 mg/kg, iv. The data set is classed as ADME, organism-based. Also noted: dose 50 mg/kg, route intravenous. The note with it: plasma. The gist of the method: (§1)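 Mouse PK after a single i.v. dose. Plasma proteins were precipitated with acetonitrile containing internal standard (3:1 v/v). Samples were analysed by UPLC-MS/MS on a C18 column at 40°C with an acetonitrile–0.05% formic acid gradient, using positive electrospray MRM. Parameters were derived by non-compartmental analysis.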

A short description of data set [2]: Clearance in NMRI mouse at 50 mg/kg, iv. The data set is classed as ADME, organism-based. Details: dose 50 mg/kg, route intravenous. Conditions: in vivo. A digest of the protocol: as §1
Data set [3] in a line: Apparent volume of distribution in NMRI mouse at 50 mg/kg, iv. It counts as ADME, organism-based. Details: dose 50 mg/kg, route intravenous. Conditions: in vivo, read-out: Vz. The gist of the method:
as §1

A short description of data set [4]: Cmax in NMRI mouse at 50 mg/kg, iv. The data set is classed as ADME, organism-based. Also noted: dose 50 mg/kg, route intravenous. The note with it: in vivo. A digest of the protocol: as §1
A short description of data set [5]: Tmax in NMRI mouse at 50 mg/kg, iv. The data set is classed as ADME, organism-based. The note with it: in vivo. Details: dose 50 mg/kg, route intravenous. The gist of the method: as §1
A short description of data set [6]: Half life in NMRI mouse at 50 mg/kg, iv. It counts as ADME, organism-based. Details: dose 50 mg/kg, route intravenous. The note with it: in vivo. A digest of the protocol: as §1
Data set [7] in a line: Toxicity in ip dosed NMRI mouse assessed as blood cell count administered as bid for 5 days. It counts as organism-based. The note with it: in vivo.
Data set [8] can be described thus: Toxicity in ip dosed NMRI mouse assessed as body weight loss administered as bid for 5 days. The data set is classed as organism-based. Conditions: in vivo.
Data set [9] deals with HCT-116. Put plainly: Resistance factor, ratio of IC50 for APO866-resistant human HCT116 cells to IC50 for human HCT116 cells. The data set is classed as functional.
For data set [10], the system named is HCT-116. Put plainly: Cytotoxicity against APO866-resistant human HCT116 cells assessed as growth inhibition after 72 hrs by WST-1 assay. The data set is classed as functional, cell-based. The note with it: HCT-116, 72 h. (Tetrazolium assays rely on reduction of a dye to a coloured formazan, in cell work by metabolically active cells.)
In data set [11] the test system is HCT-116. The data set is described as follows: Cytotoxicity against human HCT116 cells assessed as growth inhibition after 72 hrs by WST-1 assay. The data set is classed as functional, cell-based. The note with it: HCT-116, 72 h.
Data set [12] has as its system MCF7. Put plainly: Cytotoxicity against human MCF-7 cells assessed as growth inhibition after 72 hrs by WST-1 assay. Conditions: MCF7, 72 h. The data set is classed as functional, cell-based.
For data set [13], the system named is A2780. Put plainly: Cytotoxicity against human A2780 cells assessed as growth inhibition after 72 hrs by WST-1 assay. Conditions: A2780, 72 h. The data set is classed as functional, cell-based.
For data set [14], the system named is Mus musculus. Put plainly: Toxicity in human A2780 cells xenografted NMRI/nude mouse containing small tumors assessed as effect on body weight at 15 mg/kg, ip bid administered for 10 days. The data set is classed as organism-based. Conditions: in vivo, 240 h. Also noted: dose 15 mg/kg, route intraperitoneal. The gist of the method:
(§2)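 A2780 xenografts were dosed i.p. bid at 15 mg/kg. Large tumours (start 500 mm³) were dosed on days 0-4 + 7-11; small tumours (start 100 mm³) on days 0-9. Tumour volume was calculated as width²×length/2 from caliper diameters, and body weight was recorded during treatment. Tumours were followed after treatment up to the maximum allowed size of 1000 mm³.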
A general note: In xenograft studies the graft and the host belong to different species.

In data set [15] the test system is A2780. Put plainly: Antitumor activity against human A2780 cells xenografted in NMRI/nude mouse assessed as tumor growth inhibition at 15 mg/kg, ip bid administered for 5 days measured at day 14 relative to vehicle-treated control. It counts as functional. The note with it: route intraperitoneal.
In data set [16] the test system is A2780. Put plainly: Antitumor activity against human A2780 cells xenografted in NMRI/nude mouse containing large tumors assessed as tumor growth inhibition at 15 mg/kg, ip bid administered on day 1 to 4 and day 7 to 11 measured after compound treatment. It counts as functional, organism-based. Details: dose 15 mg/kg. The gist of the method:
as §2

Data set [17] relates to A2780. The data set is described as follows: Antitumor activity against human A2780 cells xenografted in NMRI/nude mouse containing small tumors assessed as tumor growth inhibition at 15 mg/kg, ip bid administered for 10 days measured after compound treatment. The data set is classed as functional, organism-based. Details: dose 15 mg/kg. A digest of the protocol:
as §2

In data set [18] the test system is A2780. The data set is described as follows: Antitumor activity against human A2780 cells xenografted in NMRI/nude mouse containing large tumors assessed as tumor growth inhibition at 15 mg/kg, ip bid administered on day 1 to 4 and day 7 to 11 measured during compound administration. Details: dose 15 mg/kg. It counts as functional, organism-based. A digest of the protocol: as §2

Data set [19] concerns A2780. Put plainly: Antitumor activity against human A2780 cells xenografted in NMRI/nude mouse containing small tumors assessed as tumor growth inhibition at 15 mg/kg, ip bid administered for 10 days measured during compound administration. It counts as functional, organism-based. Details: dose 15 mg/kg. The gist of the method: as §2
In another data set the test system is SK-OV-3. Put plainly: Cytotoxicity against human SKOV3 cells by clonogenic assay. It counts as functional, cell-based.
A short description of data set [20]: Cytotoxicity against human NYH cells by clonogenic assay. It counts as functional, cell-based.
A further data set concerns PC-3. Put plainly: Cytotoxicity against human PC3 cells by clonogenic assay. The data set is classed as functional, cell-based.
Data set [21] relates to MCF7. The data set is described as follows: Cytotoxicity against human MCF7 cells after 96 hrs by clonogenic assay. The data set is classed as functional, cell-based. Conditions: MCF7, 96 h. The gist of the method: (§3)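 Cells were exposed to compound for the indicated time and then seeded in 3% agar over a sheep erythrocyte feeder layer. Plates were cultured 14–21 days at 37 °C, and colonies were counted with a digital colony counter.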

The subject of data set [22] is MCF7. Put plainly: Cytotoxicity against human MCF7 cells after 24 hrs by clonogenic assay. The data set is classed as functional, cell-based. The note with it: MCF7, 24 h. A digest of the protocol: as §3
A further data set deals with DU-145. The data set is described as follows: Cytotoxicity against human DU145 cells by clonogenic assay. The data set is classed as functional, cell-based.
Data set [23] concerns A2780. The data set is described as follows: Cytotoxicity against human A2780 cells after 16 hrs by clonogenic assay. It counts as functional, cell-based. The note with it: A2780, 16 h. A digest of the protocol:
as §3

For data set [24], the target named is Nicotinamide phosphoribosyltransferase (Homo sapiens, UniProt P43490). Put plainly: Inhibition of NAMPT in human HepG2 cells using [14C]-nicotinamide/PRPP as substrate assessed as formation of [14C]-nicotinamide mononucleotide after 1 hr by liquid scintillation counting analysis. The data set is classed as cell-based.
Nicotinamide phosphoribosyltransferase, sequence (P43490 whole entry): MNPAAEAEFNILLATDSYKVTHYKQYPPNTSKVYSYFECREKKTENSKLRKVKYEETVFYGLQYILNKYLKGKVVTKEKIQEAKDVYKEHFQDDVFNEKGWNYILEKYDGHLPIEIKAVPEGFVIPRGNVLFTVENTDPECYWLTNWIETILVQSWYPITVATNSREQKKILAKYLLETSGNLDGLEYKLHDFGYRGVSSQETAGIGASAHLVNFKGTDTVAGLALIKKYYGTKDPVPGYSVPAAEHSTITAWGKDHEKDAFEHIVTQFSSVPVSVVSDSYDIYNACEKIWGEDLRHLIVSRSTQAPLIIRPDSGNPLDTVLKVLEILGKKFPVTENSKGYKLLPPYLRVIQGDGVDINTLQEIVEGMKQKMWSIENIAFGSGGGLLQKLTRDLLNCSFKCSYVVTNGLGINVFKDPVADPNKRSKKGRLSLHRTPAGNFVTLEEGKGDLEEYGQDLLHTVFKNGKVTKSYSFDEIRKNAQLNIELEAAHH
Data set [25] deals with Mus musculus. Put plainly: Toxicity in human A2780 cells xenografted NMRI/nude mouse containing large tumors assessed as effect on body weight at 15 mg/kg, ip bid administered on day 1 to 4 and day 7 to 11. Conditions: in vivo.
For data set [26], the system named is Mus musculus. The data set is described as follows: Toxicity in human A2780 cells xenografted NMRI/nude mouse containing small tumors assessed as effect on body weight at 0.63 to 2.5 mg/kg, ip bid administered for 5 days measured at day 14 relative to vehicle-treated control. The data set is classed as organism-based. Details: dose 0.63-2.5 mg/kg, route intraperitoneal. The note with it: in vivo, 120 h.

Data set [27] has as its system Mus musculus. The data set is described as follows: Toxicity in human A2780 cells xenografted NMRI/nude mouse containing large tumors assessed as effect on body weight at 3 mg/kg, ip bid administered for 10 days. Conditions: in vivo.
Data set [28] has as its system Mus musculus. Put plainly: Toxicity in human A2780 cells xenografted NMRI/nude mouse containing large tumors assessed as effect on body weight at 5 to 10 mg/kg, ip bid administered for 10 days measured during compound administration. Conditions: in vivo, 240 h.

In the case of `O=C1C(=O)C(Nc2ccncc2)C1NCCCCCCS(=O)(=O)N(OCCN1CCOCC1)C1CCCCC1` (configuration not stated), in data set [1], the area under the curve (AUC) was 12500 ng·h/mL. The compound also gave a clearance in data set [2] of 66.6 mL/min/kg. Also, the Vd in data set [3] was 1.2 L/kg. In [4], this compound gave a Cmax of 33500 ng/mL. Also, the Tmax in [5] came to 4.98 min. Also, the half-life in data set [6] was 12.6 min. The MTD at 120 h in data set [7] and in data set [8] was under 10 mg/kg in each case. For the same compound, the “Ratio IC50” value with HCT-116 [9] turned out to be 128. Further, the IC50 in the data set with HCT-116 [10] is over 5000 nM; with HCT-116 [11], 39 nM; in the data set with MCF7 [12], 9 nM; in the data set on A2780 [13], 0.49 nM.

In the case of `N#C/N=C(\NCCCCCCS(=O)(=O)N(CCF)OCC1CCCCC1)Nc1ccncc1`, the Activity entry with Mus musculus [14] and with Mus musculus [25] was “Non-toxic” throughout. Further, in the data set on A2780 [15], the T/C is reported as 52%. The TGI result with A2780 [16] and in the data set on A2780 [17] was “inactive” throughout. Moreover, the TGI result in the data set on A2780 [18] and with A2780 [19] was “Active” each time. For the same compound, in [1], the AUC is 47500 ng·h/mL. This compound showed a clearance in data set [2] of 17.5 mL/min/kg. For the same compound, the Vd in [3] was 0.547 L/kg. This compound registered a Cmax in data set [4] of 78500 ng/mL. For the same compound, the Tmax in [5] stood at 4.8 min. In data set [6], this compound had a half-life of 21.6 min. In addition, the MTD at 120 h in data set [7] and in data set [8] was under 10 mg/kg each time. Further, the IC50 was 3.4 nM in the data set on SK-OV-3; 0.05 nM in data set [20]; 0.35 nM in the data set on PC-3; 0.98 nM in the data set with MCF7 [21]; over 50 nM in the data set with MCF7 [22]; 6.39 nM in the data set with DU-145. Also, the IC50 is 0.43 nM in the data set with A2780 [23]; 3.2 nM in data set [24]; over 5000 nM in the data set on HCT-116 [10]; 3.6 nM with HCT-116 [11]; 0.1 nM in the data set on MCF7 [12]; 0.052 nM with A2780 [13]. In addition, in the data set with HCT-116 [9], the “Ratio IC50” value is 128.

As to `O=C(NCCCCCCS(=O)(=O)N(OCCN1CCOCC1)C1CCCCC1)Nc1ccncc1`, the AUC in [1] came to 7020 ng·h/mL. The clearance in data set [2] was 118 mL/min/kg. Moreover, the Vd in data set [3] is 4.6 L/kg. In [4], this compound had a Cmax of 14800 ng/mL. The Tmax in data set [5] was determined as 4.8 min. Further, the half-life in data set [6] was 27 min. Besides, the MTD at 120 h in data set [7] and in data set [8] was under 10 mg/kg throughout. Moreover, the IC50 in data set [24] is 49 nM; in the data set with HCT-116 [10] it was over 5000 nM; in the data set on HCT-116 [11] it was 5.3 nM; in the data set with MCF7 [12], 0.05 nM; in the data set with A2780 [13] it was 0.25 nM. For the same compound, the “Ratio IC50” value in the data set with HCT-116 [9] came out at 128.

Take `N#CNC(=Nc1ccncc1)NCCCCCCS(=O)(=O)N(OCCN1CCOCC1)C1CCCCC1`: the Activity result with Mus musculus [26] is “Non-toxic”; in the data set on Mus musculus [27], “Non-toxic”; in the data set on Mus musculus [28] it was “Toxic”. This compound also came in with an AUC in data set [1] of 10200 ng·h/mL. Moreover, the clearance in data set [2] is 81.8 mL/min/kg. Also, the Vd in data set [3] amounted to 1.28 L/kg. In data set [4], this compound had a Cmax of 14100 ng/mL. Further, the Tmax in [5] is 4.8 min. Besides, the half-life in [6] was 10.8 min. Also, the MTD at 120 h in data set [7] and in [8] was under 10 mg/kg throughout. Moreover, the IC50 in [24] turned out to be 0.3 nM.

For orientation: AUC means concentration integrated over time. Low readings indicate low exposure, high ones high exposure. The term clearance denotes a measure of how efficiently the substance is removed, as volume per time. Usually Cmax stands for the highest concentration seen after dosing. As a reminder, the Tmax is the time at which the peak concentration occurs. By half-life is commonly meant the time in which the quantity being followed falls by half. A low value points to fast loss. The term IC50 denotes the midpoint of a concentration-inhibition curve. What is called T/C is the ratio of treated to control.
